Experimental data taken from ChEMBL document CHEMBL3526048, “In vitro metabolism of rivoglitazone, a novel peroxisome proliferator-activated receptor γ agonist, in rat, monkey, and human liver microsomes and freshly isolated hepatocytes” (Drug Metab Dispos, 2011).

Experiments:
[1] = biological target: T1, UDP-glucuronosyltransferase 1A3 (Homo sapiens, UniProt P35503); assay: Activity of human UGT1A3 expressed in microsomes isolated from baculovirus infected insect cell assessed as enzyme-mediated 2-((4-((2,4-dioxothiazolidin-5-yl)methyl)phenoxy)methyl)-1-methyl-1H-benzo[d]imidazol-6-yl hydrogen sulfate formation at 20 uM after 4 hrs by radio-HPLC/LC-MS/MS analysis; assay type: ADME
T1 sequence (P35503 whole entry): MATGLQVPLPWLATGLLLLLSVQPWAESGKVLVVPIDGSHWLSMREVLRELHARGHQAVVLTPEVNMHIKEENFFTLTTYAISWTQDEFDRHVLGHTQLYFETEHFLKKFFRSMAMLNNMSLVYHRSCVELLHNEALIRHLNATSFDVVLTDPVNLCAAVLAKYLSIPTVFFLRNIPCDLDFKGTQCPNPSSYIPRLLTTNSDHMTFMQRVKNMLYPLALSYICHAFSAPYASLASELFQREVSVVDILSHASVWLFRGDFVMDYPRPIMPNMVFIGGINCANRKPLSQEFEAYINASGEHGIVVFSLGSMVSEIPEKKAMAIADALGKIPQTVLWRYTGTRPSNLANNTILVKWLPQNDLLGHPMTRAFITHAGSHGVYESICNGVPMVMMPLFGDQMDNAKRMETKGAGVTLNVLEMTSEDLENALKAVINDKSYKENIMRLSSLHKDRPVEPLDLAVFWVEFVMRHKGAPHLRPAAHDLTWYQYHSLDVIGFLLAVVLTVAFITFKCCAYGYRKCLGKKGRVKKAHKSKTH
Summary of the method: (§1)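 Alamethicin (50 μg/mg protein, 15 min on ice) pretreated expressed human UGT microsomes (1 mg/ml protein) from baculovirus-infected insect cells. Incubation with [¹⁴C]rivoglitazone (20 μM) in 100 mM Tris-HCl (pH 7.5) with 10 mM MgCl₂, started by 5 mM UDPGA, 4 h at 37°C with shaking. UGT insect-cell control supersomes were run alongside. Acetonitrile stop, concentrated supernatant analysed by radio-HPLC, LC-MS and LC-MS/MS.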

[2] = biological target: T2, Cytochrome P450 1A2 (Homo sapiens, UniProt P05177); assay: Activity of human CYP1A2 expressed in microsomes isolated from baculovirus infected insect cell assessed as enzyme-mediated 3-(4-((6-methoxy-1-methyl-1H-benzo[d]imidazol-2-yl)methoxy)phenyl)-2-(methylsulfonyl)propanamide formation at 20 uM after 2 hrs by radio-HPLC/LC-MS/MS analysis in presence of NADPH-generating system/SAM; assay type: ADME
T2 sequence (P05177 whole entry): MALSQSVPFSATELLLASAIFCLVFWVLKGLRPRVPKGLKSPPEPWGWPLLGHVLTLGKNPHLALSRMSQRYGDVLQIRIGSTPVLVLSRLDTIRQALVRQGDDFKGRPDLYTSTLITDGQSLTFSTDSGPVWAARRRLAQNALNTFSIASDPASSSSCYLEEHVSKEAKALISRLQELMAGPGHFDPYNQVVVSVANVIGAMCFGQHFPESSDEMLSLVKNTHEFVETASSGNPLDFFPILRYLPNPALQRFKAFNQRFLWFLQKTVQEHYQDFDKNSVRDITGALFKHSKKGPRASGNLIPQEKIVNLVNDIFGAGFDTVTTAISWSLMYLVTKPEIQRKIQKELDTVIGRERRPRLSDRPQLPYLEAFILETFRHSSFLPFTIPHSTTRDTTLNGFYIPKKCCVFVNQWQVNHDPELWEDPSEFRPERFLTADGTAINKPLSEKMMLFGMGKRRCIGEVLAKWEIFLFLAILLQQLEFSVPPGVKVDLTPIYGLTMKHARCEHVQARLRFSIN

[3] = tested on: Liver microsome; assay: Drug metabolism in Sprague-Dawley rat liver microsomes assessed as formation of 3-(4-((6-methoxy-1-methyl-1H-benzo[d]imidazol-2-yl)methoxy)phenyl)-2-(methylsulfinyl)propanamide at 20 uM after 2 hrs by radio-HPLC/LC-MS/MS analysis in presence of NADPH-generating system/SAM; assay type: ADME
[4] = biological target: Cytochrome P450 3A5 (Homo sapiens, UniProt P20815); assay: (§2) Activity of human CYP3A5 expressed in microsomes isolated from baculovirus infected insect cell assessed as enzyme-mediated 3-(4-((6-methoxy-1-methyl-1H-benzo[d]imidazol-2-yl)methoxy)phenyl)-2-(methylthio)propanoic acid formation at 20 uM after 2 hrs by radio-HPLC/LC-MS/MS analysis in presence of NADPH-generating system/SAM and UDPGA/SAM; assay type: ADME
Cytochrome P450 3A5, sequence (P20815 whole entry): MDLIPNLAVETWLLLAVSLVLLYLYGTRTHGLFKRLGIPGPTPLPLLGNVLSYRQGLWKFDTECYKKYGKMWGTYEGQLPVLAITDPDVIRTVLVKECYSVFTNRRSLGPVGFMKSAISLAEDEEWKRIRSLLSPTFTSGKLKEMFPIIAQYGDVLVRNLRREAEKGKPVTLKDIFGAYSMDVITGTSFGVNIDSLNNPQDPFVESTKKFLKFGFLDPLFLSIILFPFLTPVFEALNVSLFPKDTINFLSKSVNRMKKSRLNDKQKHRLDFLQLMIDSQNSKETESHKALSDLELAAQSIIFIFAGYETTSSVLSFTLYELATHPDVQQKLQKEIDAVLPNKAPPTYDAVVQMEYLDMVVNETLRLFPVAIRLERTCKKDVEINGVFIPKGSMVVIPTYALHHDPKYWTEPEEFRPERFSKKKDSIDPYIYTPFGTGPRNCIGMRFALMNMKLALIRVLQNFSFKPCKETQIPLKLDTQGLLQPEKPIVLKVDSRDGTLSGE
Summary of the method: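 cDNA-expressed human CYP3A5 in baculovirus-insect-cell microsomes (1 mg/ml protein) was incubated with [¹⁴C]rivoglitazone (20 μM) in 50 mM potassium phosphate (pH 7.4) or 100 mM Tris-HCl (pH 7.5). NADPH-generating system: 2 mM NADP⁺, 20 mM glucose 6-phosphate, 2 units/ml G6PDH, 10 mM MgCl₂. Incubation ran 2 h at 37°C with shaking; insect-cell control supersomes served as control. Acetonitrile stop, supernatant concentrated, then radio-HPLC, LC-MS and LC-MS/MS.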

[5] = biological target: T1, UDP-glucuronosyltransferase 1A3; assay: Activity of human UGT1A3 expressed in microsomes isolated from baculovirus infected insect cell assessed as enzyme-mediated 2-amino-3-((1-carboxy-2-(4-((6-methoxy-1-methyl-1H-benzo[d]imidazol-2-yl)methoxy)phenyl)ethyl)disulfanyl)propanoic acid formation at 20 uM after 4 hrs by radio-HPLC/LC-MS/MS analysis in presence of UDPGA and UDPGA/SAM; assay type: ADME; summary of the method: as §1
[6] = biological target: Cytochrome P450 2D6 (Homo sapiens, UniProt P10635); assay: as §2, with “CYP2D6” for “CYP3A5”; assay type: ADME
Cytochrome P450 2D6, sequence (P10635 whole entry): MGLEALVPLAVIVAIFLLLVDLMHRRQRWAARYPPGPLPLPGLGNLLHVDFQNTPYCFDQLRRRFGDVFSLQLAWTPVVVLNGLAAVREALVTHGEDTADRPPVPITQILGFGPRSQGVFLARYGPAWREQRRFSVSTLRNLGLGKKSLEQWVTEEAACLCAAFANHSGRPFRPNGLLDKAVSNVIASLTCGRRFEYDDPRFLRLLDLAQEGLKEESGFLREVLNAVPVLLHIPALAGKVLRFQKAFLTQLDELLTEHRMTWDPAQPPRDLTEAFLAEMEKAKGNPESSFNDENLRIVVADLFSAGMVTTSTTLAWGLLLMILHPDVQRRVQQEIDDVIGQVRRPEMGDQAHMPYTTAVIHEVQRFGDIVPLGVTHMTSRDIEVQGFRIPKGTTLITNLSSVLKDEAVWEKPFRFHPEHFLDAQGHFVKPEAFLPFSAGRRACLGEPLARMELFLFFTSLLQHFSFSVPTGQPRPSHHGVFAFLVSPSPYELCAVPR

[7] = biological target: T1, UDP-glucuronosyltransferase 1A3; assay: Activity of human UGT1A3 expressed in microsomes isolated from baculovirus infected insect cell assessed as enzyme-mediated 5-(4-((6-hydroxy-1-methyl-1H-benzo[d]imidazol-2-yl)methoxy)benzyl)thiazolidine-2,4-dione formation at 20 uM after 4 hrs by radio-HPLC/LC-MS/MS analysis in presence of NADPH-generating system/SAM; assay type: ADME
[8] = biological target: T3, UDP-glucuronosyltransferase 1A10 (Homo sapiens, UniProt Q9HAW8); assay: Activity of human UGT1A10 expressed in microsomes isolated from baculovirus infected insect cell assessed as enzyme-mediated 2-mercapto-3-(4-((6-methoxy-1-methyl-1H-benzo[d]imidazol-2-yl)methoxy)phenyl)propanoic acid formation at 20 uM after 4 hrs by radio-HPLC/LC-MS/MS analysis in presence of UDPGA; assay type: ADME; summary of the method: as §1
T3 sequence (Q9HAW8 whole entry): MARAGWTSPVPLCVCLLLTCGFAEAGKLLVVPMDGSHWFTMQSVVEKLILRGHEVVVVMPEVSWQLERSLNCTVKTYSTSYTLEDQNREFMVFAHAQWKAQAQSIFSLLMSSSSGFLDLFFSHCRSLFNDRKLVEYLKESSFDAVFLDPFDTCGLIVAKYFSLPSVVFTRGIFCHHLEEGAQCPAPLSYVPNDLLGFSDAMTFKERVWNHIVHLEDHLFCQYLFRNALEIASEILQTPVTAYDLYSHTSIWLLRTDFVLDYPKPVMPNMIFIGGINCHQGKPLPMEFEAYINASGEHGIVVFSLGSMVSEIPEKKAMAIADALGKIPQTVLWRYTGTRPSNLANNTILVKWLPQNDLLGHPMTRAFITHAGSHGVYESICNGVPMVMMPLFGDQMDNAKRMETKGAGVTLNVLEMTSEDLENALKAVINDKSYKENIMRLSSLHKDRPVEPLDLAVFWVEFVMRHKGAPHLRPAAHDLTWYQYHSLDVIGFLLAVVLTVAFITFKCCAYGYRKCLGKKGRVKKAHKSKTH

[9] = Drug metabolism in cynomolgus monkey liver microsomes assessed as formation of 2-((4-((2,4-dioxothiazolidin-5-yl)methyl)phenoxy)methyl)-1-methyl-1H-benzo[d]imidazol-6-yl hydrogen sulfate at 20 uM by radio-HPLC/LC-MS/MS analysis; assay type: ADME, Macaca fascicularis

What does the source list for `COc1ccc2nc(COc3ccc(C[14CH]4SC(=O)NC4=O)cc3)n(C)c2c1.Cl` (racemic)?
Drug metabolism [1]: metabolite_not_detected; Drug metabolism [2]: metabolite_not_detected; Drug metabolism [3]: metabolite_detected; Drug metabolism [4]: metabolite_not_detected; Drug metabolism [5]: metabolite_not_detected; Drug metabolism [6]: metabolite_not_detected; Drug metabolism [7]: metabolite_not_detected; Drug metabolism [8]: metabolite_not_detected; Drug metabolism [9]: metabolite_not_detected
